From PubChem BioAssay
Most compounds without a hit are left out; they make up all but 3.8% or so of the library.
DENV2 CPE rescue: DENV2-induced cell death inhibition. DENV2-infected cells, cytopathic effect rescue, plate reader. AID 651640. CPE inhibition, % at 9.99 µM. 350,000 compounds, 1.7% hits; in the data active = CPE inhibition above about 20%, passing the limit was not always enough; tested in BHK-21 cells;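 note: 0% = median of neutral control wells and 100% = median of positive control wells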
ARNT-TACC3 inh: ARNT/TACC3 interaction disruption | Q9Y6A5 | 390,000 compounds, 0.66% hits | AlphaScreen His-ARNT PAS-B/GST-TACC3 binding, luminescence; TACC3 fragment carries E629A point mutation | inhibition, % at 9.99 µM | AID 623870;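 active = mean inhibition of replicates at least 50% and at least half of replicates each reaching 50%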;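 note: 0% = complete ARNT plus TACC3 wells and 100% = ARNT alone without TACC3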
Xi reactivation: X-chromosome reactivation activator; XiGFP mouse fibroblasts, % GFP-positive cells imaging, 3 d; cells co-treated with 5-aza-dC sensitizer; scaled so ellipticine positive control = 100%; activation, % at 7.58 µM; 360,000 compounds, 0.055% hits; AID 743238;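 active = mean normalized replicate activation at least 10% and every replicate at or above 10%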;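 note: 0% = median of on-plate neutral control wells and 100% = ellipticine 6 µM median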
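System: XiGFP fibroblasts, SV40-immortalized. Medium: DMEM plus 5-aza-dC sensitizer. Doses: single point. Timing: 3 d treatment, 15 min room-temperature fixation. Control set: ellipticine 6 µM.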
FGF22 binding-1: shifts melting point of recombinant human FGF22; Q9HCT0; recombinant FGF22 thermal shift, SYPRO orange fluorescence; percent of sucrose octasulfate shift, DMSO zero; activity (Tm shift, normalised), % at 9.99 µM; 340,000 compounds, 1.5% hits; AID 651658;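 active = mean Tm shift, scaled 0 neutral to 100 positive control, at about 1.3% or above, every replicate too, limit read from the data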
Target sequence (Q9HCT0 whole entry, looked up): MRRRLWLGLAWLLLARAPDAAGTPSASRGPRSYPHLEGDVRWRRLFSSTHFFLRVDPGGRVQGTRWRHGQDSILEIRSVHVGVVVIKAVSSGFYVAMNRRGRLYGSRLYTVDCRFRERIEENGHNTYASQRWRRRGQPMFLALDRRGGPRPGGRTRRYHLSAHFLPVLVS
SIRT5 inh: blocks human SIRT5 desuccinylation of peptide; inhibition, % at 15 µM; 330,000 compounds, 1.1% hits; Q9NXA8; Purified SirT5, succinyl-peptide AMC, trypsin-coupled fluorescence; in the data active = inhibition above about 15%
Target sequence (Q9NXA8 whole entry, looked up): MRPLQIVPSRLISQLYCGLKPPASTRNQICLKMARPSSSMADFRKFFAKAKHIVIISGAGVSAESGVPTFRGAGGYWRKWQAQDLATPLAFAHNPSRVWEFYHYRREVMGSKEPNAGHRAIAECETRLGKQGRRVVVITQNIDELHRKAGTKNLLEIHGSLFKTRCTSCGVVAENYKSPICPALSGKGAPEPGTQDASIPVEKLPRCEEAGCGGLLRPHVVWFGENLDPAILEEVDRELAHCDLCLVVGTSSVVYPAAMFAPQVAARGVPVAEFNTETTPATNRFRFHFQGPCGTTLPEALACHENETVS
FN deposit inh: fibronectin deposition inhibition | inhibition, % at 12.6 µM | 350,000 compounds, 0.086% hits | AID 743247 | AH1F fibroblasts, Alexa488-fibronectin deposition fluorescence, overnight;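 active = mean inhibition across replicates of 30% or more, regardless of how many single replicates reach that level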;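 note: positive control wells lacked labelled fibronectin entirely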
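Assay system: AH1F fibroblast monolayer, labelled fibronectin deposition. Amount: 10000 cells per well. Also added: labelled fibronectin 24 nM. Compound: single-point pinned compound. Incubation: cell attachment 1 h, compound and FN exposure overnight. Detection: fluorescence after three HBSS washes, excitation 485 nm, emission 525 nm. Read-out: inhibition of fibronectin deposition signal.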
FGF22 binding-2: binds human FGF22 shifting its melting temperature; recombinant FGF22 thermal shift, SYPRO orange fluorescence; shares compounds with FGF22 binding-1; 1,000 compounds, 2% hits; thermal shift activity, °C (ΔTm) at 38 µM; AID 720646;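 active = fitted rise in melting shift crosses a set limit at or below the top valid dose tested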
FGF22 TSA DP: binders of human FGF22 by thermal shift; shares compounds with FGF22 binding-1; Thermal shift assay, SYPRO orange, melting temperature shift; Tm shift (activity), % at 38 µM; 50 tested, under 10 active;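 active = compounds whose fitted dose curve of melting temperature shift rises past a set threshold within the tested doses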
SYPRO no-protein: compound-only SYPRO artifact for FGF22 binders; compound-only SYPRO orange thermal shift counter-screen, no protein; AC50, µM (titrated, usually from 38 µM); 1,000 compounds, 2% hits; shares compounds with FGF22 binding-1; AID 743019;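 active = rising signal whose fitted curve reaches the 0.54 level within the top valid dose, showing a melting point, actives reach about 13 µM in these data; inactive = the rest, including activity in the opposite direction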; note: value is where the raw curve crosses a fixed level and not half-maximal
* = called active by the depositor; [ ] = remark or other dose.

Results for COC(=O)CN1C(=S)N(c2ccc(F)cc2)C(=O)C1CC(=O)Nc1ccccc1 (configuration not stated) ?
DENV2 CPE rescue: -3; ARNT-TACC3 inh: -9; Xi reactivation: 0; FGF22 binding-1: 1.6*; SIRT5 inh: -4; FN deposit inh: 1; FGF22 binding-2: 0.007; SYPRO no-protein: inactive

Results for C[C@H]1CN(C)C(=O)Cc2cc(NS(C)(=O)=O)ccc2O[C@@H]1CN(C)C ?
Xi reactivation: 0; FN deposit inh: 4

How did COc1cc(NC(=O)C2CCC(CNS(=O)(=O)c3csc(C(N)=O)c3)CC2)cc(OC)c1 (configuration not stated) do in these assays?
DENV2 CPE rescue: 4; ARNT-TACC3 inh: 5; Xi reactivation: 0; FGF22 binding-1: 1.8*; SIRT5 inh: 2; FN deposit inh: -10; FGF22 binding-2: -0.31; SYPRO no-protein: inactive

What do the screens show for `Nc1ccc(C(=O)Nc2ccc(OC(F)(F)C(F)F)c(NC(=O)c3ccc(N)cc3)c2)cc1`?
DENV2 CPE rescue: -6; ARNT-TACC3 inh: -2; Xi reactivation: 0; FGF22 binding-1: 1.7*; FN deposit inh: 4; FGF22 binding-2: -0.69; SYPRO no-protein: inactive

What do the screens show for `O=C(N/N=C/c1ccsc1)c1c[nH]c2ccccc12`?
DENV2 CPE rescue: -5; ARNT-TACC3 inh: 5; Xi reactivation: 0; FGF22 binding-1: 3.7*; SIRT5 inh: 2; FN deposit inh: 6; FGF22 binding-2: -0.063; SYPRO no-protein: inactive

Results for COc1ccc2c3c([nH]c2c1)[C@@H](CO)N(C(C)=O)CC31CCN(C(=O)c2ccc3c(c2)OCO3)CC1 ?
DENV2 CPE rescue: -5; Xi reactivation: 0; SIRT5 inh: -2; FN deposit inh: -4

Results for COc1cc(NS(=O)(=O)c2ccc(N)cc2)nc(OC)n1 ?
DENV2 CPE rescue: 9; ARNT-TACC3 inh: -5; Xi reactivation: 0; FGF22 binding-1: 0; SIRT5 inh: 0; FN deposit inh: -1

Results for C[C@@H]1CN(C)C(=O)Cc2cc(N(C)C)ccc2O[C@@H]1CN(C)S(C)(=O)=O ?
Xi reactivation: inconclusive; FN deposit inh: -5

Results for Cn1cc([N+](=O)[O-])c(C(=O)Nc2ccc3nc(-c4ccccc4)[nH]c3c2)n1 ?
ARNT-TACC3 inh: 5; Xi reactivation: 0; FGF22 binding-1: 15*; SIRT5 inh: 5; FN deposit inh: -6; FGF22 binding-2: 0.22; SYPRO no-protein: inactive

How did COc1ccc2nc(NC(=O)CCc3cc(OC)c(OC)c(OC)c3)sc2c1 do in these assays?
DENV2 CPE rescue: -1; ARNT-TACC3 inh: 1; Xi reactivation: 0; FGF22 binding-1: 1.9*; SIRT5 inh: -3; FN deposit inh: -6; FGF22 binding-2: -0.32; SYPRO no-protein: inactive

Results for COCC(=O)N(C)C[C@@H]1Oc2cc(C#C[C@H](C)O)ccc2S(=O)(=O)N([C@@H](C)CO)C[C@H]1C ?
DENV2 CPE rescue: -3; ARNT-TACC3 inh: 0; Xi reactivation: -1; FGF22 binding-1: 36*; SIRT5 inh: 0; FN deposit inh: -23; FGF22 binding-2: 0.021[42 µM]; SYPRO no-protein: inactive

Results for O=C(Nc1ccc(F)cc1)N1CCCCN2[C@H](CO)[C@@H](c3ccc(C#CC4CC4)cc3)[C@@H]2C1 ?
DENV2 CPE rescue: -20; ARNT-TACC3 inh: 3; Xi reactivation: 0; FGF22 binding-1: 0; SIRT5 inh: 4

What do the screens show for `COc1ccc(CN(C)C[C@H]2Oc3ccc(NC(=O)Cc4ccccc4)cc3C(=O)N([C@@H](C)CO)C[C@H]2C)cc1`?
DENV2 CPE rescue: 1; ARNT-TACC3 inh: -1; Xi reactivation: -1; FGF22 binding-1: 8.9*; SIRT5 inh: 3; FGF22 binding-2: 0.064; SYPRO no-protein: inactive

What do the screens show for `C[C@H](O)C#Cc1ccc2c(c1)O[C@H](CN(C)C(=O)Cc1ccccn1)[C@@H](C)CN([C@H](C)CO)S2(=O)=O`?
DENV2 CPE rescue: -2; ARNT-TACC3 inh: 3; Xi reactivation: 0; FGF22 binding-1: 1.4*; SIRT5 inh: -1; FGF22 binding-2: -0.082; SYPRO no-protein: inactive

What do the screens show for `O=C(N/N=C/c1c[nH]c2ccccc12)c1ccc(O)c(O)c1`?
DENV2 CPE rescue: 0; ARNT-TACC3 inh: 11; Xi reactivation: 0; FGF22 binding-1: 2.4*; SIRT5 inh: 5; FN deposit inh: -3; FGF22 binding-2: -0.034; FGF22 TSA DP: 0; SYPRO no-protein: inactive

How did CO[C@H]1CN(C)C(=O)c2ccc(NS(=O)(=O)c3ccc(Cl)cc3)cc2OC[C@@H](C)N(C)C[C@@H]1C do in these assays?
DENV2 CPE rescue: 9; ARNT-TACC3 inh: -6; Xi reactivation: 0; FGF22 binding-1: 0; SIRT5 inh: 5; FN deposit inh: 8

Results for O=C(COc1ccccc1Cl)NCCNC(=O)c1ccccn1 ?
DENV2 CPE rescue: inconclusive; ARNT-TACC3 inh: -5; Xi reactivation: 0; FGF22 binding-1: 0; SIRT5 inh: -2; FN deposit inh: -5

How did O=C(N[C@@H]1CC[C@H](CCNS(=O)(=O)c2cccc(Cl)c2)O[C@H]1CO)c1ccccc1 do in these assays?
ARNT-TACC3 inh: -1; Xi reactivation: -1

What do the screens show for `COc1ccc(Nc2nc3ccc(OC)cc3s2)cc1`?
DENV2 CPE rescue: 2; ARNT-TACC3 inh: 13; Xi reactivation: 0; FGF22 binding-1: 1.5*; SIRT5 inh: 16*; FGF22 binding-2: 0.047; FGF22 TSA DP: 0; SYPRO no-protein: inactive

What do the screens show for `N=C1/C(=C\c2ccc(SCc3ccccc3)o2)C(=O)N=C2SC(CC(=O)N3CCOCC3)=NN12`?
DENV2 CPE rescue: -3; ARNT-TACC3 inh: 4; Xi reactivation: 0; FGF22 binding-1: 1; SIRT5 inh: 6; FN deposit inh: -2

How did COCc1nnc(NC(=O)c2ccc(S(=O)(=O)N3CCCc4ccccc43)cc2)o1 do in these assays?
DENV2 CPE rescue: 7; Xi reactivation: 0; FGF22 binding-1: 0; SIRT5 inh: 2; FN deposit inh: 9

What do the screens show for `Cc1ccc(-c2c[n+](CC(=O)Nc3ccc(C)cc3C)c3n2CCC3)cc1`?
DENV2 CPE rescue: -2; ARNT-TACC3 inh: -2; Xi reactivation: 0; FGF22 binding-1: 14*; FN deposit inh: -2; FGF22 binding-2: 0.24; SYPRO no-protein: inactive
